The subject of data set [1] is Cytochrome P450. The experiment in a line: Drug metabolism in human primary hepatocytes assessed as Cytochrome P450-mediated formation of 3-OHNVP at 10 uM incubated for 24 to 48 hrs by uHPLC-MS analysis. In kind it is ADME, cell-based. The procedure, abridged: (§1)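 Cryoplateable pooled human hepatocytes (10 mixed-sex donors per pool, three lots), adhered overnight, then 10 μM substrate or vehicle (0.1% DMSO) for 24 or 48 h in InVitroGRO CP medium. Medium extracted with 50% acetonitrile, dried, reconstituted in methanol; uHPLC-Orbitrap MS/MS for monooxygenated metabolites, high-resolution MS for O-glucuronide.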

The test system of data set [2] is Hepatocyte. The experiment in a line: Toxicity in C57BL/6J mouse primary hepatocytes assessed as reduction in cell viability by measuring EtBr-positive cell nuclei level at 400 uM incubated for 8 hrs by EtBr/AcrO staining based assay (reference value: 19%). The procedure, abridged:
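Fresh male C57BL/6J mouse hepatocytes on collagen-coated coverslips, 400 μM compound or vehicle (0.2% DMSO) for 8 h; 10 μM staurosporine as positive control. Ethidium bromide/acridine orange costaining, imaging, percentage of EtBr-positive nuclei scored as dead cells; unpaired two-tailed t test.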

Data set [3] is described as follows: Drug metabolism in C57BL/6J mouse primary hepatocytes assessed as Cytochrome P450-mediated formation of 8-OHNVP at 10 uM incubated for 24 hrs by uHPLC-MS analysis. In kind it is ADME, cell-based. The procedure, abridged:
(§2)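 Fresh hepatocytes from male C57BL/6J mice (8–13 weeks), adhered overnight, then 10 μM substrate or vehicle (0.1% DMSO) for 24 h. Medium extracted with acetonitrile (50% final), dried, reconstituted in methanol; uHPLC-Orbitrap targeted SIM plus PRM (monooxygenated metabolites) or high-resolution ions (O-glucuronides, 459.1510/462.1700 ±5 ppm); four experimental replicates.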

The nature of data set [4]: Drug metabolism in human assessed as formation of 12-OH-NVP. Type of data set: ADME.
A short description of data set [5]: Plasma concentration in human. In kind it is ADME, cell-free.
Data set [6] in a line: Drug metabolism in C57BL/6J mouse primary hepatocytes assessed as O-GlucNVP metabolite formation at 10 uM incubated for 24 hrs by uHPLC-MS analysis. In kind it is ADME, cell-based, Hepatocyte. The procedure, abridged: as §2
A short description of data set [7]: Drug metabolism in C57BL/6J mouse primary hepatocytes assessed as Cytochrome P450-mediated formation of 12-OHNVP at 10 uM incubated for 24 hrs by uHPLC-MS analysis. In kind it is ADME, cell-based. The procedure, abridged:
as §2

Data set [8] has as its system Cytochrome P450. Briefly: Drug metabolism in human liver microsomes assessed as Cytochrome P450-mediated formation of 12-OHNVP by measuring Kcat/Km ratio in presence of NADPH regenerating reagents by uHPLC-MS/MS analysis. The procedure, abridged: (§3)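 Pooled human liver microsomes (2.5 mg/mL) in potassium phosphate; substrate (1–400 μM) prewarmed 5 min at 37 °C with NADPH-regenerating system, started with microsomes, 30 min at 37 °C. 12-OH product quantified by uHPLC-MS/MS Orbitrap against 12-OHNVP standard curve made in microsomes without NADPH. Kcat/Km taken as slope of linear rate vs substrate fit at nonsaturating 0–50 μM.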
A general note: Liver microsomes are a subcellular fraction often used to study metabolism.

Data set [9] can be described thus: Drug metabolism in C57BL/6J mouse primary hepatocytes assessed as 12-O-GlucD2NVP metabolite formation at 10 uM incubated for 24 hrs by uHPLC-MS analysis. In kind it is ADME, cell-based, Hepatocyte. A digest of the protocol: as §2
Data set [10] has as its system Cytochrome P450. Briefly: Drug metabolism in human primary hepatocytes assessed as Cytochrome P450-mediated formation of 2-OHNVP at 10 uM incubated for 24 to 48 hrs by uHPLC-MS analysis. In kind it is ADME, cell-based. The procedure, abridged:
as §1

Data set [11] is described as follows: Drug metabolism in human primary hepatocytes assessed as O-GlucNVP metabolite formation at 10 uM incubated for 24 hrs by uHPLC-MS analysis. Type of data set: ADME, cell-based, Hepatocyte. A digest of the protocol:
as §1

Data set [12] in a line: Drug metabolism in C57BL/6J mouse primary hepatocytes assessed as Cytochrome P450-mediated formation of 2-OHNVP at 10 uM incubated for 24 hrs by uHPLC-MS analysis. In kind it is ADME, cell-based. A digest of the protocol: as §2
The subject of data set [13] is Cytochrome P450. Briefly: Drug metabolism in human liver microsomes assessed as Cytochrome P450-mediated formation of 12-OHNVP at 1 to 400 uM in presence of NADPH regenerating reagents by uHPLC-MS/MS analysis. Type of data set: ADME. A digest of the protocol:
as §3

Data set [14] concerns Cytochrome P450. Briefly: Drug metabolism in human liver microsomes assessed as Cytochrome P450-mediated formation of 2-OHNVP formation at 5 to 400 uM in presence of NADPH regenerating reagents by uHPLC-MS/MS analysis. In kind it is ADME. The procedure, abridged: (§4)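 Pooled human liver microsomes (2.5 mg/mL) with NADPH-regenerating system, substrate 5–400 μM, 30 min at 37 °C, 0.1% DMSO (0.2% at 400 μM); 2- and 3-OH metabolites by uHPLC-MS/MS Orbitrap; three replicates, mean ± SD.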

The nature of data set [15]: Drug metabolism in C57BL/6J mouse primary hepatocytes assessed as Cytochrome P450-mediated formation of 3-OHNVP at 10 uM incubated for 24 hrs by uHPLC-MS analysis. In kind it is ADME, cell-based. The procedure, abridged:
as §2

The test system of data set [16] is Cytochrome P450. The experiment in a line: Drug metabolism in human liver microsomes assessed as Cytochrome P450-mediated formation of 3-OHNVP formation at 5 to 400 uM in presence of NADPH regenerating reagents by uHPLC-MS/MS analysis. Type of data set: ADME. A digest of the protocol:
as §4

Data set [17] can be described thus: Drug level in C57BL/6J mouse primary hepatocytes treated with 10 uM NVP assessed as Cytochrome P450-mediated compound formation incubated for 24 hrs by uHPLC-MS analysis. Type of data set: ADME, cell-based. A digest of the protocol:
(§5)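 Fresh hepatocytes from male C57BL/6J mice (8–13 weeks), ≥85% viable on plating, adhered overnight, then given fresh medium with compound (final 0.1% DMSO vehicle) for 24 h in 12-well format. Culture medium deproteinized with acetonitrile (final 50%), dried, reconstituted in methanol; monooxygenated metabolites (2-, 3-, 12-OH) measured by uHPLC-MS/MS on Orbitrap. Four experimental replicates.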

Data set [18] relates to Cytochrome P450. The experiment in a line: Drug level in human primary hepatocytes treated with 10 uM NVP assessed as Cytochrome P450-mediated compound formation incubated for 24 hrs by uHPLC-MS analysis. In kind it is ADME, cell-based. A digest of the protocol:
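Cryoplateable pooled human hepatocytes (10 mixed-sex donors per lot, three lots), ≥90% viable on plating, adhered overnight, then dosed in fresh InVitroGRO CP medium with antibiotics (vehicle 0.1% DMSO) for 24 h, 12-well format. Medium extracted by acetonitrile precipitation (final 50%), dried, reconstituted in methanol; 2-, 3- and 12-OH metabolites quantified by uHPLC-MS/MS on Orbitrap.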

A short description of data set [19]: Drug level in C57BL/6J mouse primary hepatocytes treated with 10 uM 2-D3NVP assessed as Cytochrome P450-mediated compound formation incubated for 24 hrs by uHPLC-MS analysis. The note with it: in the assay text read “12-D3NVP” for “2-D3NVP”. Type of data set: ADME, cell-based. A digest of the protocol: as §5

SMILES strings stand for the structures.

Turning to `Cc1ccnc2c1NC(=O)c1cccnc1N2C1CC1` [NEVIRAPINE], the Drug metabolism result in [1] was “Metabolite_Detected”; in [3], “Metabolite_Notdetected”; in [4], 1.3 µM; in data set [6] it was “Metabolite_Detected”; in data set [7], “Metabolite_Detected”; in data set [9], “Metabolite_Notdetected”. Besides, the Drug metabolism result in data set [10], in [11], in data set [12], in [13], in data set [14] and in data set [15] was “Metabolite_Detected” throughout. Besides, the Drug metabolism result in data set [16] is reported as “Metabolite_Detected”. Also, the Activity in data set [2] is 52.6%. This compound also had a concentration in [5] of 16 µM. The Kcat/Km in [8] was found to be 1.4 M⁻¹ s⁻¹.
As to `O=C1Nc2c(CO)ccnc2N(C2CC2)c2ncccc21`, in [17], the Drug uptake entry is given as “Metabolite_Detected”.
With `Cc1c(O)cnc2c1NC(=O)c1cccnc1N2C1CC1`, the Drug uptake entry in [18] and in [17] was “Metabolite_Detected” each time.
As for `[2H]C([2H])([2H])c1cc(O)nc2c1NC(=O)c1cccnc1N2C1CC1`, the Drug uptake result in data set [19] is listed as “Metabolite_Detected”.
On to `Cc1cc(O)nc2c1NC(=O)c1cccnc1N2C1CC1`, for which the Drug uptake entry in data set [18] and in [17] was “Metabolite_Detected” in each case.
As to `[2H]C([2H])([2H])c1c(O)cnc2c1NC(=O)c1cccnc1N2C1CC1`, the Drug uptake entry in [19] is “Metabolite_Detected”.
The same measure, in the same setting: as for `[2H]C([2H])(O)c1ccnc2c1NC(=O)c1cccnc1N2C1CC1`, the entry is “Metabolite_Detected”.
